ChEMBL document CHEMBL3734683, “Synthesis and pharmacological screening of a large library of 1,3,4-thiadiazolines as innovative therapeutic tools for the treatment of prostate cancer and melanoma” (2015)
Calls of active or inactive are those of the source. The calls are words filed in the database; no cut-off is given here.

How the values were obtained:
PC-3 [1] = test: Antiproliferative activity against human PC3 cells assessed as reduction in cell viability at 0.5 to 100 uM after 72 hrs by MTT assay; format: functional, cell-based
How it was run: (§1)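 Cells plated, compound added after 24 h (DMSO dilution into culture medium), in triplicate; after 72 h, MTT added for 4 h. Controls were cells in medium alone; blanks were medium-only wells. Viability expressed as percent of viable cells versus control, mean of at least three independent assays.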

SK-MEL-5 [2] = test: Antiproliferative activity against human SK-MEL-5 cells assessed as reduction in cell viability at 5 to 50 uM after 72 hrs by MTT assay; format: functional, cell-based; how it was run: as §1
SK-MEL-28 [3] = test: Antiproliferative activity against human SK-MEL-28 cells assessed as reduction in cell viability at 5 to 50 uM after 72 hrs by MTT assay; format: functional, cell-based; how it was run: as §1
[4] = Cell cycle arrest in human PC3 cells assessed as accumulation of cells with 4N DNA at 5 uM after 96 hrs by propidium iodide staining-based FACS analysis; format: functional; details: PC-3
PC-3 [5] = test: Reduction in cyclin D1 protein level in human PC3 cells at 5 uM after 24 hrs by RT-PCR analysis relative to control; format: functional, cell-based
SK-MEL-5 [6] = test: Reduction in cyclin D1 protein level in human SK-MEL-5 cells at 5 uM after 24 hrs by RT-PCR analysis relative to control; format: functional, cell-based
SK-MEL-28 [7] = test: Reduction in cyclin D1 mRNA expression in human SK-MEL-28 cells at 5 uM after 24 hrs by RT-PCR analysis relative to control
SK-MEL-28 [8] = test: Cell cycle arrest in human SK-MEL-28 cells assessed as accumulation of cells with 4N DNA at 5 uM after 96 hrs by propidium iodide staining-based FACS analysis; format: functional
[9] = Cell cycle arrest in human PC3 cells assessed as accumulation at G2/M phase at 5 uM after 24 hrs by propidium iodide staining-based FACS analysis; format: functional; details: PC-3
[10] = Cytotoxicity against human PC3 cells assessed as cell viability at 5 uM after 72 hrs by tryphan blue staining based microscopy (reference value: 95 to 98 %); format: functional; details: PC-3, 72 h, read-out: Activity
SK-MEL-5 [11] = test: Cell cycle arrest in human SK-MEL-5 cells assessed as accumulation of cells with 4N DNA at 5 uM after 96 hrs by propidium iodide staining-based FACS analysis; format: functional
SK-MEL-28 [12] = test: Cell cycle arrest in human SK-MEL-28 cells assessed as accumulation at G2/M phase at 5 uM after 24 hrs by propidium iodide staining-based FACS analysis; format: functional
SK-MEL-5 [13] = test: Cell cycle arrest in human SK-MEL-5 cells assessed as accumulation at G2/M phase at 5 uM after 24 hrs by propidium iodide staining-based FACS analysis; format: functional
[14] = Cytotoxicity against human PC3 cells assessed as cell viability at 100 nM after 72 hrs by tryphan blue staining-based microscopy (reference value: 95 to 98 %); format: functional; details: PC-3, 72 h, read-out: Activity

CC1(c2ccccc2)SC(NC(=O)C(Cl)Cl)=NN1C(=O)C(Cl)Cl (stereo not given)
Activity (PC-3 [1]): Active | Activity (SK-MEL-5 [2]): Active | Activity (SK-MEL-28 [3]): Active

CC(=O)NC1=NN(C(C)=O)C(C)(c2ccccc2)S1 (stereo not given)
Activity (PC-3 [1]): Active | Activity [4]: Active | Activity (PC-3 [5]): Active | Activity (SK-MEL-5 [6]): Active | Activity (SK-MEL-28 [7]): Active | Activity (SK-MEL-28 [8]): Active | Activity (SK-MEL-5 [2]): Active | Activity [9]: Active | viability at 5 µM [10]: 25% | Activity (SK-MEL-5 [11]): Active | Activity (SK-MEL-28 [12]): Active | Activity (SK-MEL-28 [3]): Active | Activity (SK-MEL-5 [13]): Active

CCC1(c2ccccc2)SC(NC(C)=O)=NN1C(C)=O (stereo not given)
Activity (PC-3 [1]): Active | Activity [4]: Active | Activity (PC-3 [5]): Active | Activity (SK-MEL-5 [6]): Active | Activity (SK-MEL-28 [7]): Active | Activity (SK-MEL-28 [8]): Active | Activity (SK-MEL-5 [2]): Active | Activity [9]: Active | viability at 5 µM [10]: 18% | Activity (SK-MEL-5 [11]): Active | Activity (SK-MEL-28 [12]): Active | Activity (SK-MEL-28 [3]): Active | Activity (SK-MEL-5 [13]): Active

CCC(=O)NC1=NN(C(=O)CC)C(CC)(c2ccccc2)S1 (stereo not given)
Activity (PC-3 [1]): Active

CC(=O)NC1=NN(C(C)=O)C(C)(c2ccc(OC(C)=O)cc2)S1 (stereo not given)
Activity (PC-3 [1]): Active

CC(=O)NC1=NN(C(C)=O)C(C)(c2cc(F)ccc2F)S1 (stereo not given)
Activity (PC-3 [1]): Active

CC(=O)NC1=NN(C(C)=O)C(C)(c2ccccn2)S1 (stereo not given)
Activity (PC-3 [1]): Active

CC(=O)O[C@@]12CO[C@@H]1C[C@H](O)[C@@]1(C)C(=O)[C@H](O)C3=C(C)[C@@H](OC(=O)[C@H](O)[C@@H](NC(=O)OC(C)(C)C)c4ccccc4)C[C@@](O)([C@@H](OC(=O)c4ccccc4)[C@H]21)C3(C)C [DOCETAXEL ANHYDROUS]
viability at 0.1 µM [14]: 32%

CC(=O)NC1=NN(C(C)=O)C(C)(c2cccnc2)S1 (stereo not given)
Activity (SK-MEL-5 [2]): Active | Activity (SK-MEL-28 [3]): Active

C=CCCC1(C)SC(NC(=O)CC)=NN1C(=O)CC (stereo not given)
Activity (SK-MEL-5 [2]): Active | Activity (SK-MEL-28 [3]): Active

CCCCC1(CC)SC(NC(=O)CC)=NN1C(=O)CC (stereo not given)
Activity (PC-3 [1]): Active

CC(=O)NC1=NN(C(C)=O)C(C)(c2cccs2)S1 (stereo not given)
Activity (PC-3 [1]): Active
